Measurements as given in article PMC4664024 (Blood Coagulation & Fibrinolysis, 2015).
Where two headings read alike, the source gives them in different places.

Experiments:
[1] = system: activated partial thromboplastin clotting time (aPTT); test: Activated partial thromboplastin time; assay type: in vivo, human; conditions: at peak concentration and at steady state (T2–T3)
Procedure, shortened: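 Blood drawn the day before surgery (T0), then 2 h ± 10 min post-dose on day 4 ± 1 (T2) and day 7 ± 1 (T3). aPTT (s) run on an automated coagulation analyser. Reported as median and 25th–75th percentiles; Wilcoxon signed-rank test for repeated measures.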

exogenous bovine Xa = exogenous bovine Xa (Bos taurus, UniProt P00743); test: Plasma concentration by functional anti-Xa test in orthopaedic patients; assay type: in vivo; conditions: for range of concentrations observed with the anti-Xa functional tests: T0, before starting the treatment
exogenous bovine Xa, sequence (P00743 234-492 limits assumed): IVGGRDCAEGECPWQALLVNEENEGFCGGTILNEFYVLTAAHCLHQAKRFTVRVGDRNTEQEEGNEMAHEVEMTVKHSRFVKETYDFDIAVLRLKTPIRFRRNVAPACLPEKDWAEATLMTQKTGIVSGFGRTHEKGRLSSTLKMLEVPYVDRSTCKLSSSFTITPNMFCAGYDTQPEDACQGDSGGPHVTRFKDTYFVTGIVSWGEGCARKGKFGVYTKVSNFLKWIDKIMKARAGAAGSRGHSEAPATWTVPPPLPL
exogenous bovine Xa, sequence (P00743 41-180 limits assumed): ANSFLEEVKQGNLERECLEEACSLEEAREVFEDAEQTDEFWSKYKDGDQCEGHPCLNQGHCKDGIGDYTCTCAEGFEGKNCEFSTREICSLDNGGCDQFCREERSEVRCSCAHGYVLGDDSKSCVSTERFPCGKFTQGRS

[2] = assay type: in vivo, human
[3] = healthy Japanese individuals, cited from earlier work

Row | Compound | mean increase in aPTT [1] | plasma concentration by anti-Xa functional assay, arithmetic mean and SD (exogenous bovine Xa; T0 (D−1), before starting the treatment) | range of concentrations observed with the anti-Xa functional tests (exogenous bovine Xa) | Cmax ([2]; human, plasma, oral, 2.5 mg) | minimum period before reaching the steady state ([3]; 2.5 mg twice daily) | Cmax ([3]; after 7 days of 2.5-mg twice-daily treatment) | Cmax ([3]; after a first intake of 2.5 mg) | interindividual variation in the Cmax (coefficient of variation) ([2]; T1, first intake the day after surgery)
1 | COc1ccc(-n2nc(C(N)=O)c3c2C(=O)N(c2ccc(N4CCCCC4=O)cc2)CC3)cc1 [Apixaban] | 6 s | 6 ± 7.5 ng/mL | 0 to 24 ng/mL | 75 ± 37 ng/mL | ≥ 3 treatment days | 84 ng/mL | 51 ± 25 ng/mL | –
2 | O=C(NC[C@H]1CN(c2ccc(N3CCOCC3=O)cc2)C(=O)O1)c1ccc(Cl)s1 [Rivaroxaban] | 15 s | – | 0 to 25 ng/mL | – | – | – | – | around 100%
